Drawing on ChEMBL document CHEMBL3259813, “Design, synthesis and in vitro and in vivo antitumour activity of 3-benzylideneindolin-2-one derivatives, a novel class of small-molecule inhibitors of the MDM2-p53 interaction” (Eur J Med Chem, 2014), this text covers GI50, Activity and TGI for 14 molecules.

Each structure is given as a SMILES string. Bounds are passed on as bounds.

Data set [1] has as its system HCT-116. Briefly: Antiproliferative activity against human HCT116 cells expressing wild type p53 after 48 hrs by MTT assay. Particulars: HCT-116, 48 h. (In general: Formazan colour is commonly taken as a measure of viable cells.)
Data set [2] has as its system HCT-116. Briefly: Antiproliferative activity against p53-deficient human HCT116 cells after 48 hrs by MTT assay. Particulars: HCT-116, 48 h.
Another data set concerns A549. In words: Antiproliferative activity against human A549 cells after 48 hrs by MTT assay. Conditions: A549, 48 h.
The test system of a further data set is MCF7. In words: Antiproliferative activity against human MCF7 cells after 48 hrs by MTT assay. Particulars: MCF7, 48 h.
The test system of data set [3] is Mus musculus. Briefly: Toxicity in BALB/c mouse assessed as death at 500 mg/kg, ip up to 8 days. Also noted: dose 500 mg/kg, route intraperitoneal. Conditions: in vivo, 192 h. The format is organism-based. In outline: (§1)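 BALB/c mice randomised into two groups of 10; single intraperitoneal dose of 500 or 1000 mg/kg in 10% DMSO. Animals monitored for death and visible signs of toxicity over 8 days.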

In data set [4] the test system is HCT-116. Briefly: Induction of p21 expression in human HCT116 cells after 48 hrs by Western blotting analysis. The format is functional, cell-based. In outline:
(§2)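 p53 wild-type HCT116 cells exposed to a range of concentrations for 48 h, lysed in Tris/NaCl/Triton X-100 buffer with protease inhibitors. Protein assayed by Bio-Rad method, separated by SDS-PAGE, transferred to PVDF, blocked in 5% non-fat milk. Primary antibody 2 h at room temperature, peroxidase secondary, ECL detection; beta-actin as loading control.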
Background: Immunoblotting shows a protein as a band on a membrane.

Data set [5] relates to HCT-116. Briefly: Induction of p53 expression in human HCT116 cells after 48 hrs by Western blotting analysis. The format is functional, cell-based. In outline: as §2
Data set [6] has as its system Mus musculus. Briefly: Toxicity in BALB/c mouse assessed as death at 1000 mg/kg, ip after 24 hrs. Particulars: in vivo. The format is organism-based. Also noted: dose 1000 mg/kg, route intraperitoneal. In outline: as §1
The test system of data set [7] is Mus musculus. Briefly: Toxicity in BALB/c mouse assessed as visible side effect at 500 mg/kg, ip up to 8 days. The format is organism-based. More on the design: dose 500 mg/kg, route intraperitoneal. Conditions: in vivo, 192 h. Put shortly: as §1
Data set [8] deals with Mus musculus. In words: Toxicity in BALB/c mouse allografted with mouse CT26 cells assessed as body weight at 50 mg/kg, ip qd administered for 10 days (reference value: 19.45 gm). The format is organism-based. Also noted: dose 50 mg/kg, route intraperitoneal. Particulars: in vivo, 240 h.
Data set [9] concerns HCT-116. In words: Induction of apoptosis in human HCT116 cells after 48 hrs by propidium iodide staining-based flow cytometry. The format is functional, cell-based. Put shortly: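 HCT116 cells seeded at 2×10^5/well, grown 48 h, then exposed to compound for 48 h. Cells fixed overnight in 70% ice-cold ethanol, treated with RNase A (100 µg/ml, 30 min, room temperature), stained with propidium iodide (50 µg/mL final). Analysed by flow cytometry.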

The subject of data set [10] is Mus musculus. In words: Toxicity in BALB/c mouse allografted with mouse CT26 cells assessed as body weight at 100 mg/kg, ip qd administered for 10 days (reference value: 19.45 gm). The format is organism-based. More on the design: dose 100 mg/kg, route intraperitoneal. Particulars: in vivo, 240 h.
A further data set has as its system CT26. Briefly: Antitumor activity against mouse CT26 cells allografted in ip dosed BALB/c mouse assessed as tumor growth inhibition administered qd for 10 days. The format is functional, organism-based. Put shortly: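 CT26 cell suspension implanted s.c. in right axilla of BALB/c mice; randomised 10/group. Dosing i.p. once daily for 10 days, starting 24 h after implantation; vehicle and blank control groups. Mice sacrificed 24 h after last dose, tumours excised and weighed; inhibition = (A–B)/A×100%, A and B mean tumour weights of control and treated groups.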

Data set [11] has as its system HCT-116. In words: Induction of MDM2 expression in human HCT116 cells after 48 hrs by Western blotting analysis. The format is functional, cell-based. Put shortly:
as §2

Data set [12] has as its system HCT-116. Briefly: […] in human HCT116 cells assessed as accumulation at S phase at 50 uM after 48 hrs by propidium iodide staining-based flow cytometry (reference value: 24.8%). The format is functional. In outline: (§3)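 HCT116 (wild-type p53) seeded at 2×10^5 cells/well, cultured 48 h, then treated with compound for 48 h. Washed in cold PBS, fixed overnight in 70% ice-cold ethanol, RNase A (100 µg/ml) 30 min at room temperature, stained with propidium iodide (50 µg/mL final). Cell cycle distribution by flow cytometry.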

For data set [13], the system named is HCT-116. In words: […] in human HCT116 cells assessed as accumulation at G1 phase at 50 uM after 48 hrs by propidium iodide staining-based flow cytometry (reference value: 62.5%). The format is functional. In outline:
as §3
Background: A flow cytometer gives signals particle by particle.

As for `COc1ccc(/C=C2/C(=O)Nc3ccc(Cl)cc32)c(-c2ccc(C#N)cc2)c1`, the GI50 with HCT-116 [1] was 27.1 µM; in the data set with HCT-116 [2], 124 µM; in the data set on A549, > 100 µM; in the data set with MCF7 it was > 100 µM.
On to `COc1cccc(/C=C2/C(=O)Nc3cc(Cl)ccc32)c1-c1ccc(C#N)cc1`, for which the GI50 was 48.3 µM in the data set on HCT-116 [1], 110 µM in the data set with HCT-116 [2], 81.6 µM with A549 and > 100 µM with MCF7.
The corresponding values for `COc1ccc(/C=C2/C(=O)Nc3cc(F)ccc32)c(OC)c1` are 26.9 µM, 65.5 µM, > 100 µM and 88.4 µM.
The corresponding values for `COc1ccc(/C=C2/C(=O)Nc3ccc(Cl)cc32)c(-c2ccc(Cl)cc2)c1` are 32.2 µM, 135 µM, 86.7 µM and > 100 µM.
Taken in the same sequence, the figures for `CCCOc1ccc(/C=C2/C(=O)Nc3ccccc32)c(OCCC)c1` were 14.4 µM, 21.3 µM, 42.4 µM and 54 µM.
For the molecule `COc1ccc(/C=C2/C(=O)Nc3ccc(Cl)cc32)c(Br)c1`, the GI50 in the data set on HCT-116 [1] was 53.4 µM; in the data set with HCT-116 [2] it was 115 µM; in the data set with A549, > 100 µM; in the data set with MCF7, > 100 µM.
Take `COc1ccc(/C=C2/C(=O)Nc3ccc(Cl)cc32)c(OC)c1`: the GI50 is 49.2 µM with HCT-116 [1], 126 µM in the data set on HCT-116 [2], > 100 µM in the data set with A549 and > 100 µM with MCF7.
Consider `CCCOc1ccc(/C=C2/C(=O)Nc3ccc(Cl)cc32)c(OCCC)c1`, for which the GI50 in the data set with HCT-116 [1] was found to be 21 µM; with HCT-116 [2], 26.1 µM; in the data set with A549, 30.2 µM; in the data set on MCF7, 58.4 µM.
Taken in the same sequence, the figures for `COc1ccc(/C=C2/C(=O)Nc3ccc(F)cc32)c(-c2ccc(Cl)cc2)c1` were 15.3 µM, 27.3 µM, 58.8 µM and > 100 µM.
As for `COc1ccc(/C=C2/C(=O)Nc3ccccc32)c(OC)c1`, the Activity entry was “Non-toxic” in the data set on Mus musculus [3]; “Dose-dependent effect” in the data set on HCT-116 [4]; “Dose-dependent effect” in the data set with HCT-116 [5]; “Toxic” in the data set on Mus musculus [6]; “Non-toxic” in the data set on Mus musculus [7]; 18.95 g with Mus musculus [8]. Further, the Activity result is “Dose-dependent effect” in the data set on HCT-116 [9], 18.91 g in the data set with Mus musculus [10] and “Dose-dependent effect” in the data set on HCT-116 [11]. Besides, the GI50 is 13.4 µM in the data set on HCT-116 [1], 28.1 µM with HCT-116 [2], 52.5 µM in the data set with A549 and 54.1 µM in the data set with MCF7. For the same molecule, the TGI entry in the data set with CT26 was “Dose-dependent effect”.
In the case of `CC(C)Oc1ccc(/C=C2/C(=O)Nc3cc(Cl)ccc32)c(OC(C)C)c1`, the GI50 with HCT-116 [1] was found to be 23.4 µM; in the data set on HCT-116 [2], 42 µM; with A549 it was 30.4 µM; in the data set with MCF7, 42.9 µM.
Taken in the same sequence, the figures for `COc1ccc(/C=C2/C(=O)Nc3cc(F)ccc32)c(-c2ccc(C#N)cc2)c1` were 17.1 µM, 109 µM, > 100 µM and > 100 µM.
For `COc1ccc(C2=N[C@@H](c3ccc(Cl)cc3)[C@@H](c3ccc(Cl)cc3)N2C(=O)N2CCNC(=O)C2)c(OC(C)C)c1` [NUTLIN-3], the concentration for 50% growth inhibition (GI50) with HCT-116 [1] was found to be 32.1 µM; in the data set with HCT-116 [2], 55.7 µM; with A549, 47.6 µM; in the data set on MCF7, 48.7 µM. The Activity in the data set on HCT-116 [12] was 8.7%; in the data set with HCT-116 [9], “Dose-dependent effect”; with HCT-116 [13], 53%.
Take `CC(C)Oc1ccc(/C=C2/C(=O)Nc3ccc(Cl)cc32)c(OC(C)C)c1`: the GI50 in the data set on HCT-116 [1] turned out to be 29.7 µM; in the data set with HCT-116 [2], 37.7 µM; in the data set on A549, 42.6 µM; in the data set with MCF7 it was 55.7 µM.

Usually GI50 stands for the concentration at which growth is held to half of that of the control. A low value points to greater sensitivity of the cells.
